We go through 29 compounds from ChEMBL document CHEMBL1135925, “Exploration of the pharmacophore of 3-alkyl-5-arylimidazolidinediones as new CB(1) cannabinoid receptor ligands and potential antagonists: synthesis, lipophilicity, affinity, and molecular modeling” (J Med Chem, 2002).

The target of series [1] is Cannabinoid receptor 1 (Homo sapiens) (UniProt P21554). In words: Percent displacement of [3H]-SR-141716A, by compound at 10 uM, in transfected CHO cells expressing the human cannabinoid receptor 1. It is filed as cell-based. A digest of the protocol:
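Membranes (60 μg) from CHO cells expressing human CB1, cultured in Ham F12 with 10% FCS and G418. Test compound screened at 10 μM against 1 nM [3H]-SR-141716A, 1 h at 30 °C, in 50 mM Tris-HCl pH 7.4 with 3 mM MgCl2, 1 mM EDTA and 0.1% BSA. Nonspecific binding defined with 10 μM WIN-55,212-2 or CP-55,940. PEI-treated GF/C filtration, scintillation counting, triplicates, n = 3–5.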
On the technique in general: In a radioligand displacement assay an active substance lowers the binding of a labelled ligand.

A short description of series [2]: Lipophilicity (calculated by CLIP).
Series [3] is described as follows: Capacity factor (log Kw) was measured. In kind it is ADME. The conditions noted are these: RP-HPLC, methanol/phosphate buffer pH 7.4, extrapolated to 0% methanol. The procedure, abridged: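 RP-HPLC on a C18 column (250 mm × 4.6 mm, 5 μm particles), UV detection at 250 nm. Four mobile phases of methanol/0.1 M phosphate buffer pH 7.4 (90:10, 80:20, 75:25, 70:30 v/v). k' = (tr − t0)/t0, with t0 the column dead time. Calibrated against reference solutes of known log P (0.64–3.30), and log kw indices correlated with log P.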

Sequence of Cannabinoid receptor 1 (Homo sapiens) (P21554 whole entry): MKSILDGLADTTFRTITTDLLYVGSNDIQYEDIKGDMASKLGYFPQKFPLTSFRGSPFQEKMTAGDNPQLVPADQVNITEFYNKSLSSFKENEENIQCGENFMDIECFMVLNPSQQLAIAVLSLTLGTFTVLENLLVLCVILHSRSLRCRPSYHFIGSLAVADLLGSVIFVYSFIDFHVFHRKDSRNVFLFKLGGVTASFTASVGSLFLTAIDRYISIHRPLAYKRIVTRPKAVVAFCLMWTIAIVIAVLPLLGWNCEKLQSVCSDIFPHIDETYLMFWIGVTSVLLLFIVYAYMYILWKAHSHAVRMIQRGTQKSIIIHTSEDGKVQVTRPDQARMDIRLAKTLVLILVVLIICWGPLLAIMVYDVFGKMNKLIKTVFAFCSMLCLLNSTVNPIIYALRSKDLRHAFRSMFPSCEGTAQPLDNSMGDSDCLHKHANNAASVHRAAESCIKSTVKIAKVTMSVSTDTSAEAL

Turning to `O=C1NC(Cc2c[nH]c3ccccc23)C(=O)N1CCCc1ccccc1` (stereo unspecified), the Displacement in series [1] worked out at 44.3%. Besides, the CLIP in series [2] is 2.8. Take `CCCCCCCCN1C(=O)NC(c2ccccc2)(c2ccccc2)C1=O`: the CLIP in series [2] is 6.5. Same read-out and setting: under `O=C1NC(c2ccccc2)(c2ccccc2)C(=O)N1CCN1CCOCC1` stands 2.16. On the same count and under the same terms, under `CCCCCCCN1C(=O)NC(c2ccc(F)cc2)(c2ccc(F)cc2)C1=O` stands 6.42. Still for that read-out and setting: under `O=C1NC(c2ccccc2)(c2ccccc2)C(=O)N1Cc1ccccc1` stands 4.11. For the compound `O=C1NC(c2ccccc2)(c2ccccc2)C(=O)N1CCN1CCCCC1`, in series [3], the “Log Kw” value is 4.11. In addition, the CLIP in series [2] is 3.83. Taken in the same sequence, the figures for `CCCCCCN1C(=O)NC(c2ccc(Br)cc2)(c2ccc(Br)cc2)C1=O` were 6.14 and 6.87.

With `CCCCCCN1C(=O)NC(c2ccc(F)cc2)(c2ccc(F)cc2)C1=O`, the CLIP in series [2] is 5.81.

In the case of `COc1ccc(C2(c3ccc(OC)cc3)NC(=O)N(CCN3CCOCC3)C2=O)cc1`, the CLIP in series [2] is reported as 2.73.

Turning to `O=C1NC(c2ccc(F)cc2)(c2ccc(F)cc2)C(=O)N1CCN1CCOCC1`, in series [2], the CLIP is 2.81. With `CCCCN1C(=O)NC(c2ccccc2)(c2ccccc2)C1=O`, the “Log Kw” value in series [3] is 3.46. Also, the CLIP in series [2] is recorded as 4.26. Taken in the same sequence, the figures for `CCCCCCN1C(=O)NC(c2ccccc2)(c2ccccc2)C1=O` were 4.32 and 5.37.

As for `O=C1NC(Cc2c[nH]c3ccccc23)C(=O)N1Cc1cccc2ccccc12` (stereo unspecified), the Displacement in series [1] worked out at 59.8%. In addition, the “Log Kw” value in series [3] is 3.08. In addition, the CLIP in series [2] is 2.92.

For the compound `CCCCCN1C(=O)NC(c2ccccc2)(c2ccccc2)C1=O`, the CLIP in series [2] was 4.8. In the case of `CCCN1C(=O)NC(c2ccccc2)(c2ccccc2)C1=O`, in series [3], the “Log Kw” value was 2.93. Further, in series [2], the CLIP is 3.84. For `CCCCCCN1C(=O)NC(Cc2c[nH]c3ccccc23)C1=O` (stereo unspecified), the Displacement in series [1] was found to be 28.8%. Also, the “Log Kw” value in series [3] is listed as 3.17. Also, the CLIP in series [2] is given as 3.21. As to `O=C1NC(c2ccc(Br)cc2)(c2ccc(Br)cc2)C(=O)N1CCN1CCOCC1`, the “Log Kw” value in series [3] is recorded as 4.5. The CLIP in series [2] is given as 3.86.

In series [1], `CCCCN1C(=O)NC(Cc2c[nH]c3ccccc23)C1=O` (stereo unspecified) showed a Displacement of less than 5%. Further, the “Log Kw” value in series [3] is reported as 2.35. The CLIP in series [2] is recorded as 2.21. As for `CN(C)CCN1C(=O)NC(c2ccccc2)(c2ccccc2)C1=O`, the “Log Kw” value in series [3] is reported as 3. For the same compound, the CLIP in series [2] was 2.83. Take `CCCCCCCCN1C(=O)NC(c2ccc(F)cc2)(c2ccc(F)cc2)C1=O`: the CLIP in series [2] was 6.94. As to `Cc1ccc(C2(c3ccc(C)cc3)NC(=O)N(CCN3CCOCC3)C2=O)cc1`, the CLIP in series [2] is 3.49.

Consider `CCCCCCN1C(=O)NC(c2ccc(C)cc2)(c2ccc(C)cc2)C1=O`, for which the CLIP in series [2] is given as 6.48. On the same count and under the same terms, under `CCCCCCCN1C(=O)NC(c2ccc(C)cc2)(c2ccc(C)cc2)C1=O` stands 7.04. In the case of `CCCCCCCN1C(=O)NC(c2ccc(Br)cc2)(c2ccc(Br)cc2)C1=O`, in series [3], the “Log Kw” value is 6.65. Moreover, the CLIP in series [2] is 7.45. Consider `O=C1NC(c2ccc(Br)cc2)(c2ccc(Br)cc2)C(=O)N1CCCO`, for which the CLIP in series [2] is on record as 3.76. `CC(C)N1C(=O)NC(c2ccccc2)(c2ccccc2)C1=O`: the Displacement in series [1] is less than 5%. Further, in series [2], the CLIP is 2.89. Regarding `CCCCCCCCN1C(=O)NC(c2ccc(Br)cc2)(c2ccc(Br)cc2)C1=O`, the CLIP in series [2] is reported as 7.99. As for `O=C1NC(Cc2c[nH]c3ccccc23)C(=O)N1CCc1ccccc1` (stereo unspecified), in series [1], the Displacement came out at 64%. In addition, the CLIP in series [2] is on record as 2.31. Regarding `CCCCCCN1C(=O)NC(c2ccc(OC)cc2)(c2ccc(OC)cc2)C1=O`, the CLIP in series [2] is 5.81.
